Measured values: ChEMBL document CHEMBL4340523, “Selective Inhibitors of Helicobacter pylori Methylthioadenosine Nucleosidase and Human Methylthioadenosine Phosphorylase” (J Med Chem, 2019)
pKd: −log10 of the molar value. Activity calls are given as the source filed them. The rule behind the calls is not given here.

tested on: not listed separately; test: Selectivity ratio of Kd for recombinant human N-terminal TEV cleavage site-fused-His6-tagged MTAP expressed in Escherichia coli BL21-CodonPlus(DE3)-RIPL competent cells to Kd for recombinant Helicobacter pylori MTAN expressed in Escherichia coli BL21(DE3)
Outline: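 Ratio of the human MTAP dissociation constant to the HpMTAN dissociation constant. Each constant came from xanthine oxidase-coupled 305 nm rates taken at 40 min after slow-onset equilibrium and fitted to the Morrison equation. The MTAP assay used 800 μM MTA and 3 nM enzyme in 100 mM K2PO4; the HpMTAN assay used 1 mM MTA and 0.6 nM enzyme in 100 mM HEPES pH 7.2 with 100 mM NaCl.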

SMILES | Selectivity ratio
Nc1ncnc2c(CN3C[C@H](CSCCCc4cn(Cc5ccccc5)nn4)[C@@H](O)C3)c[nH]c12 | 38.9
CSC[C@H]1CN(Cc2c[nH]c3c(N)nccc23)C[C@@H]1O | 3.1
C#CCCCSC[C@H]1CN(Cc2c[nH]c3c(N)ncnc23)C[C@@H]1O | 36.2
Nc1ncnc2c(CN3C[C@H](CSc4ncccn4)[C@@H](O)C3)c[nH]c12 | 224
CCCCn1cc(CSC[C@H]2CN(Cc3c[nH]c4c(N)ncnc34)C[C@@H]2O)nn1 | 99.2
C=CCn1cc(CSC[C@H]2CN(Cc3c[nH]c4c(N)ncnc34)C[C@@H]2O)nn1 | 243
Cn1cc(CCCSC[C@H]2CN(Cc3c[nH]c4c(N)ncnc34)C[C@@H]2O)nn1 | 120
C#CCSC[C@H]1CN(Cc2c[nH]c3c(N)ncnc23)C[C@@H]1O | 11.5
Cn1cc(CSC[C@H]2CN(Cc3c[nH]c4c(N)ncnc34)C[C@@H]2O)nn1 | 241
CSC[C@H]1CN(Cc2[nH]nc3c(N)ncnc23)C[C@@H]1O | 80.9
C=CCn1cc(CCCSC[C@H]2CN(Cc3c[nH]c4c(N)ncnc34)C[C@@H]2O)nn1 | 92.3
CCCCn1cc(CCCSC[C@H]2CN(Cc3c[nH]c4c(N)ncnc34)C[C@@H]2O)nn1 | 46.4
Nc1ncnc2c(CN3C[C@H](CSCc4cn(Cc5ccccc5)nn4)[C@@H](O)C3)c[nH]c12 | 178

tested on: Helicobacter pylori; test: Binding affinity to recombinant Helicobacter pylori MTAN expressed in Escherichia coli BL21(DE3) assessed as reduction in MTA hydrolysis at 5 uM measured after 40 mins in presence of xanthine oxidase

SMILES | Activity
O=c1[nH]ccc2c(CN3C[C@H](CO)[C@@H](O)C3)c[nH]c12 | inactive
CSC[C@H]1CN(Cc2c[nH]c3c(=O)[nH]ccc23)C[C@@H]1O | inactive

tested on: not listed separately; test: Binding affinity to recombinant Helicobacter pylori MTAN expressed in Escherichia coli BL21(DE3) assessed as reduction in MTA hydrolysis measured after 40 mins in presence of xanthine oxidase
Outline: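 His-tagged HpMTAN was purified by Ni-NTA and freed of bound adenine by charcoal dialysis. Adenine was oxidized to 2,8-dihydroxyadenine and followed at 305 nm. Rates were read at 40 min, after slow-onset equilibrium, and fitted to the Morrison quadratic equation for Ki*.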

SMILES | pKd
Nc1ncnc2c(CN3C[C@H](CSCCCc4cn(Cc5ccccc5)nn4)[C@@H](O)C3)c[nH]c12 | 10.44
CSC[C@H]1CN(Cc2c[nH]c3c(N)nccc23)C[C@@H]1O | 7.99
C#CCCCSC[C@H]1CN(Cc2c[nH]c3c(N)ncnc23)C[C@@H]1O | 10.59
Nc1ncnc2c(CN3C[C@H](CSc4ncccn4)[C@@H](O)C3)c[nH]c12 | 10.24
CCCCn1cc(CSC[C@H]2CN(Cc3c[nH]c4c(N)ncnc34)C[C@@H]2O)nn1 | 9.43
C=CCn1cc(CSC[C@H]2CN(Cc3c[nH]c4c(N)ncnc34)C[C@@H]2O)nn1 | 9.54
Cn1cc(CCCSC[C@H]2CN(Cc3c[nH]c4c(N)ncnc34)C[C@@H]2O)nn1 | 10.60
C#CCSC[C@H]1CN(Cc2c[nH]c3c(N)ncnc23)C[C@@H]1O | 10.26
Cn1cc(CSC[C@H]2CN(Cc3c[nH]c4c(N)ncnc34)C[C@@H]2O)nn1 | 9.56
CSC[C@H]1CN(Cc2[nH]nc3c(N)ncnc23)C[C@@H]1O | 9.63
C=CCn1cc(CCCSC[C@H]2CN(Cc3c[nH]c4c(N)ncnc34)C[C@@H]2O)nn1 | 10.59
CCCCn1cc(CCCSC[C@H]2CN(Cc3c[nH]c4c(N)ncnc34)C[C@@H]2O)nn1 | 10.55
Nc1ncnc2c(CN3C[C@H](CSCc4cn(Cc5ccccc5)nn4)[C@@H](O)C3)c[nH]c12 | 10.14

target: T1, S-methyl-5'-thioadenosine phosphorylase (Homo sapiens) (UniProt Q13126); test: Binding affinity to recombinant human N-terminal TEV cleavage site-fused-His6-tagged MTAP expressed in Escherichia coli BL21-CodonPlus(DE3)-RIPL competent cells assessed as reduction in MTA hydrolysis at 5 uM measured after 40 mins in presence of xanthine oxidase
T1 sequence (whole entry): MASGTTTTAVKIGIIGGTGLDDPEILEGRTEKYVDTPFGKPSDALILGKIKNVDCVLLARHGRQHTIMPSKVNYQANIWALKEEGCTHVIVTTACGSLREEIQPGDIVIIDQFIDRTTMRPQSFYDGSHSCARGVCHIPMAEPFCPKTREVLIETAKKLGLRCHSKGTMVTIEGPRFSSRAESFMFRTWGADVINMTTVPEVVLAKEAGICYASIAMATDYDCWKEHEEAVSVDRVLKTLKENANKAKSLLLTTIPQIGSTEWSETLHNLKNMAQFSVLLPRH

SMILES | Activity
O=c1[nH]ccc2c(CN3C[C@H](CO)[C@@H](O)C3)c[nH]c12 | inactive
CSC[C@H]1CN(Cc2c[nH]c3c(=O)[nH]ccc23)C[C@@H]1O | inactive

target: T2, S-methyl-5'-thioadenosine phosphorylase (Homo sapiens, UniProt Q13126); test: Binding affinity to recombinant human N-terminal TEV cleavage site-fused-His6-tagged MTAP expressed in Escherichia coli BL21-CodonPlus(DE3)-RIPL competent cells assessed as reduction in MTA hydrolysis measured after 40 mins in presence of xanthine oxidase
T2 sequence (Q13126 whole entry): T1 sequence (whole entry)
Outline: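 MTAP (His6-tagged, TEV site, 14 extra N-terminal residues) was Ni-NTA purified and charcoal-dialysed to remove adenine. Each 1 mL cuvette held 100 mM K2PO4, 1 mM DTT, 800 μM MTA, 3 nM MTAP, 1 unit xanthine oxidase and varying inhibitor. Xanthine oxidase coupling gave 2,8-dihydroxyadenine, read at 305 nm (ε 15.5 mM⁻¹ cm⁻¹). Rates were taken at 40 min after slow-onset equilibrium. Ki* came from a Morrison quadratic fit.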

SMILES | pKd
Nc1ncnc2c(CN3C[C@H](CSCCCc4cn(Cc5ccccc5)nn4)[C@@H](O)C3)c[nH]c12 | 8.85
CSC[C@H]1CN(Cc2c[nH]c3c(N)nccc23)C[C@@H]1O | 7.50
C#CCCCSC[C@H]1CN(Cc2c[nH]c3c(N)ncnc23)C[C@@H]1O | 9.03
Nc1ncnc2c(CN3C[C@H](CSc4ncccn4)[C@@H](O)C3)c[nH]c12 | 7.89
CCCCn1cc(CSC[C@H]2CN(Cc3c[nH]c4c(N)ncnc34)C[C@@H]2O)nn1 | 7.43
C=CCn1cc(CSC[C@H]2CN(Cc3c[nH]c4c(N)ncnc34)C[C@@H]2O)nn1 | 7.15
Cn1cc(CCCSC[C@H]2CN(Cc3c[nH]c4c(N)ncnc34)C[C@@H]2O)nn1 | 8.52
C#CCSC[C@H]1CN(Cc2c[nH]c3c(N)ncnc23)C[C@@H]1O | 9.20
Cn1cc(CSC[C@H]2CN(Cc3c[nH]c4c(N)ncnc34)C[C@@H]2O)nn1 | 7.18
CSC[C@H]1CN(Cc2[nH]nc3c(N)ncnc23)C[C@@H]1O | 7.72
C=CCn1cc(CCCSC[C@H]2CN(Cc3c[nH]c4c(N)ncnc34)C[C@@H]2O)nn1 | 8.62
CCCCn1cc(CCCSC[C@H]2CN(Cc3c[nH]c4c(N)ncnc34)C[C@@H]2O)nn1 | 8.89
Nc1ncnc2c(CN3C[C@H](CSCc4cn(Cc5ccccc5)nn4)[C@@H](O)C3)c[nH]c12 | 7.89
